Columns and labels:
[1] = test system: U251MG subcutaneous tumor xenografts; test: Subcutaneous glioma xenograft tumor growth; format: in vivo, mouse; conditions: 2 mg/kg, oral gavage, 33 days
Method in brief: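 Female athymic nude mice, 4 weeks old, injected subcutaneously in the left flank with 7.3 ×10^6 U251MG cells in PBS/matrigel. At 20 days (tumours 170–250 mm3), mice grouped by matched mean tumour size. Dosed 2 mg/kg by oral gavage in 1% DMSO vehicle, three times weekly, for 33 days. Caliper volumes (V = 0.52 × a2 × b) and body weights recorded; paired t test against vehicle.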

Stat3 = Stat3 DNA-binding activity/EMSA of nuclear extracts from treated glioma cells; format: cell-based, human; conditions: 5 μM, glioma cells, EMSA
G12 cells = test: Growth of glioma patient-derived xenograft cells in vitro; format: cell-based; conditions: Homo sapiens, read-out: inhibitory activity against G12 cell growth
pS-Akt = test: Immunoblotting, U251MG glioma cells; format: cell-based, human; conditions: 5 μM
Method in brief: (§1)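 U251MG cells given 5 μM test compound for 0–24 h. Whole-cell lysates of equal total protein immunoblotted for pErk1/2, Erk1/2, pS-Akt, Akt, pJAK2, JAK2, SOCS3 and PTP1B, with β-actin or GAPDH as loading reference.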

G22 cells [2] = test: 3D spheroid assay; format: cell-based, human; conditions: 5 μM, treated once
pErk1/2MAPK [3] = test: Immunoblotting, EGF-stimulated NIH3T3/hEGFR fibroblasts; format: cell-based, mouse; conditions: 5 μM pre-treatment
Method in brief: (§2)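 NIH3T3/hEGFR fibroblasts pretreated with or without 5 μM test compound for 3 h, then stimulated with 1 μg/ml EGF for 12 min. Whole-cell lysates, equal total protein, immunoblotted for pStat1/Stat1, pStat5/Stat5 and pErk1/2/Erk1/2.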

G10 cells = test: Growth of glioma patient-derived xenograft cells in vitro; format: cell-based; conditions: Homo sapiens, read-out: inhibitory activity against growth of G10 cells
pStat1 = test: Immunoblotting, EGF-stimulated NIH3T3/hEGFR fibroblasts; format: cell-based, mouse; conditions: 5 μM pre-treatment
Method in brief: as §2

pStat5 = test: as above; format: cell-based, mouse; conditions: 5 μM pre-treatment
Method in brief: as §2

U251MG cells [4] = test: Scratch assay for migration; format: cell-based, human; conditions: 5 μM, 19-h treatment
Method in brief: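 Sub-confluent U251MG monolayers wounded with pipette tips and treated once with test compound (0–5 μM) or DMSO vehicle. Cells allowed to migrate into the denuded area over 19 h, then imaged by microscopy at 10×.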

pJAK2 = test: Immunoblotting, U251MG glioma cells; format: cell-based, human; conditions: 5 μM
Method in brief: as §1

NIH3T3 cells = test: Colony survival assay; format: cell-based, mouse; conditions: 2.5 μM or less
Method in brief: (§3)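 Cells seeded as single cells at 250 per well and treated once the next day with test compound (0–5 μM) for 72 h. Grown until large colonies were visible: 1 week for NIH3T3, 2 weeks for U251MG. Colonies stained with crystal violet for 4 h and counted.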

[5] = test system: c-Myc, Bcl-2, Mcl-1 and Bcl-xL expression; test: Immunoblots of Stat3-regulated gene products in U251MG cells; format: cell-based, human; conditions: 5 μM
Method in brief: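 Whole-cell lysates prepared from U251MG cells given 5 μM test compound for 0–24 h, with 0.025% DMSO as control. Immunoblotted for c-Myc, Bcl-2, Bcl-xL, Mcl-1, pStat3 and Stat3, with GAPDH as loading reference.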

U251MG cells [6] = test: Colony survival assay; format: cell-based, human; conditions: 1 μM, treated once
Method in brief: as §3

pStat3 [7] = test: Immunoblotting of pStat3 in patient-derived xenograft cells; format: cell-based, human; conditions: 5 μM, 3 h
Method in brief: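 Glioma patient-derived xenograft G22 cells (DMEM, 5–10% heat-inactivated FBS) given 5 μM test compound for 0–24 h. Whole-cell lysates immunoblotted for pStat3 and Stat3, with GAPDH as loading reference.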

U251MG cells [8] = test: BrdU incorporation assay; format: cell-based, human; conditions: 5 μM, at 24 h
Method in brief: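 U251MG cells on glass coverslips exposed to DMSO or 5 μM test compound for 3–24 h. BrdU (10 micromolar) added for the final 2 h. Fixed in 4% paraformaldehyde for 10 min, stained with anti-BrdU antibody and counterstained with DAPI. Imaged by fluorescence microscopy, and cells counted.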

pErk1/2MAPK [9] = test: Immunoblotting, U251MG glioma cells; format: cell-based, human; conditions: 5 μM
Method in brief: as §1

pYStat3 = test: Immunoblotting of pStat3 in treated U251MG cells; format: cell-based, human; conditions: 5 μM, glioma cells, immunoblotting
Method in brief: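 Whole-cell lysates from U251MG cells given test compound at 5 μM for 0–24 h, or at 0–5 μM for 2 h. Immunoblotted for pY705Stat3 and total Stat3, with GAPDH as loading reference.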

[10] = Body weights and signs of toxicity in tumor-bearing mice; format: in vivo; conditions: 2 mg/kg, oral gavage, 33 days
[11] = test system: protein tyrosine phosphatase (PTP)1B; test: Immunoblotting, U251MG glioma cells; format: cell-based, human; conditions: 5 μM
Method in brief: as §1

Stat1:Stat1 = molecular target: T1, Stat1:Stat1 (Mus musculus, UniProt P42225); test: Cell-free EMSA, EGF-stimulated NIH3T3/hEGFR nuclear extracts; format: biochemical; conditions: 5 μM, 30 min pre-incubation
T1 sequence (P42225 2-749 limits assumed): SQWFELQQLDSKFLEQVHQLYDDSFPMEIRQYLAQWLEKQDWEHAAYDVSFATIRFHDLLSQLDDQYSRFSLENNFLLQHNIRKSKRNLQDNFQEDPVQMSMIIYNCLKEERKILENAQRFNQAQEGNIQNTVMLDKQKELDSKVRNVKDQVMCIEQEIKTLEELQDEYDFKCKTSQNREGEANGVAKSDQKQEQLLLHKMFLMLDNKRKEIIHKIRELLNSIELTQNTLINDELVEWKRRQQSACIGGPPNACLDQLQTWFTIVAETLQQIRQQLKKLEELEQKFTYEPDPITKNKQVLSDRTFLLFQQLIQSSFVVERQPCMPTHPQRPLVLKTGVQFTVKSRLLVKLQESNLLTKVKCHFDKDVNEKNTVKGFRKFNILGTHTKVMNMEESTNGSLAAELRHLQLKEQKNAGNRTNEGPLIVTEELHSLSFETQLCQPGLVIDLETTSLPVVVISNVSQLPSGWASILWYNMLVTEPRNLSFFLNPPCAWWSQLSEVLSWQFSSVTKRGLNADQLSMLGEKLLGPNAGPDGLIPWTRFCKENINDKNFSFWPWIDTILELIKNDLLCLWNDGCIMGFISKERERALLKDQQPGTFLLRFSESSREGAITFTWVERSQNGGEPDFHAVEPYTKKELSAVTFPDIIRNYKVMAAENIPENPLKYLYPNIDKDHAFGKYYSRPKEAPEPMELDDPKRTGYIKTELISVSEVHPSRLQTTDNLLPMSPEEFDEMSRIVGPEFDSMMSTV
Method in brief: (§4)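 Nuclear extracts from EGF-stimulated NIH3T3/hEGFR fibroblasts, containing active Stat1, Stat3 and Stat5, preincubated with 5 μM test compound for 30 min at room temperature. Then incubated 30 min with 32P-labelled probe before EMSA: hSIE (Stat1/Stat3 binding) or MGFe (bovine β-casein element; Stat1/Stat5 binding). STAT:DNA bands quantified as percent of control.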

pStat3 [12] = test: Immunoblots of tumor tissue lysates from treated mice; format: in vivo, mouse; conditions: four-to-five cases out of six
Method in brief: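 After oral dosing, lysates of residual subcutaneous U251MG tumour tissue from treated and 1% DMSO vehicle mice. Immunoblotted for pStat3 and Stat3, with GAPDH as loading reference.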

G22 cells [13] = test: Growth of glioma patient-derived xenograft cells in vitro; format: cell-based; conditions: Homo sapiens, read-out: inhibitory activity against growth of G22 cells
Stat5:Stat5 = test: Cell-free EMSA, EGF-stimulated NIH3T3/hEGFR nuclear extracts, MGFe probe; format: biochemical, mouse; conditions: 5 μM, 30 min pre-incubation
Method in brief: as §4

Stat3:Stat3 = Stat3:Stat3 (Mus musculus, UniProt P42227); test: Cell-free EMSA, nuclear extracts pre-incubated with compound, hSIE probe; format: biochemical; conditions: 5 μM, 30 min pre-incubation, NIH3T3/v-Src nuclear extracts
[14] = test system: suppressors of cytokine signaling (SOCS)3; test: Immunoblotting, U251MG glioma cells; format: cell-based, human; conditions: 5 μM
Method in brief: as §1

U251MG cells [15] = test: Immunofluorescence staining/confocal microscopy of mitosis; format: cell-based, human; conditions: 15 h treatment
Method in brief: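 U251MG cells on coverslips synchronised by double thymidine block (2 mM) and released for 9 h. Then given DMSO, 100 nM paclitaxel or 8 μM test compound for 15 h. Fixed in 4% paraformaldehyde, permeabilised with 0.1% digitonin and blocked in 0.2% BSA. Stained with anti-β-tubulin (1:350) and anti-MAP1B (1:300) for 1 h at room temperature, then fluorescent secondaries and DAPI; confocal imaging.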

Sequence of Stat3:Stat3 (P42227 2-770 limits assumed): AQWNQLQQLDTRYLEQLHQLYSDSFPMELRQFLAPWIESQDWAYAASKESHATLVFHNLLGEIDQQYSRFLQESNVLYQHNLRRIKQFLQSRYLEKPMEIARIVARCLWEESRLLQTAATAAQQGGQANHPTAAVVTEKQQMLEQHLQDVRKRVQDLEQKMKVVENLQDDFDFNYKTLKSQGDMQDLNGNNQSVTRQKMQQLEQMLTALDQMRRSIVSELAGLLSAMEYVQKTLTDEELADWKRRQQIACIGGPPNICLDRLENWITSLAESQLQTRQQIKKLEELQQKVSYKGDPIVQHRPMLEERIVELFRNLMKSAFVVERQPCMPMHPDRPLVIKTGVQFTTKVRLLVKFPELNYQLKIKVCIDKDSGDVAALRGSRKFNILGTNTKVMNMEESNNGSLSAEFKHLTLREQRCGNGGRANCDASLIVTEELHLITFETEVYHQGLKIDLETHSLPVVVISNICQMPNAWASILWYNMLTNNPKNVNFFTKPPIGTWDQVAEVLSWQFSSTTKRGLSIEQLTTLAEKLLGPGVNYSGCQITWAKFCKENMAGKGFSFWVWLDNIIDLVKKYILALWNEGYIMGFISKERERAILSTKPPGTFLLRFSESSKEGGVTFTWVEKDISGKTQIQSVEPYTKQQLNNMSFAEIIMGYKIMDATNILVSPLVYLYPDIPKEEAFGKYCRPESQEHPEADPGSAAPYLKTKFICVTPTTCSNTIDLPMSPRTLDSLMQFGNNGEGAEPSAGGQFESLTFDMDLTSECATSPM

C/C=C(\C)C(=O)O[C@H]1C[C@@H](C)[C@]2(O)CC[C@](C)(/C=C3/OC(=O)C(COC(C)=O)=C31)O2 [Compound 6]
growth of subcutaneous U251MG xenografts [1]: inhibited growth | effect on Stat3 DNA-binding activity in treated tumor cells (Stat3): strongly inhibited | inhibition at 5 µM (G12 cells): 25 to 35% | effect on pS-Akt levels (pS-Akt): no effects | 3D spheroid growth (G22 cells [2]): decreased 3D spheroid growth | effect on EGF-stimulated pErk1/2MAPK levels (pErk1/2MAPK [3]): no effect | inhibition at 5 µM (G10 cells): 45 to 60% | effect on EGF-stimulated pStat1 levels (pStat1): no effect | effect on EGF-stimulated pStat5 levels (pStat5): no effect | migration into the denuded area (U251MG cells [4]): slowed migration | effect on pJAK2 (pJAK2): apparent moderate increase | effects on NIH3T3 colony numbers (NIH3T3 cells): moderate or none | c-Myc, Bcl-2, Mcl-1 and Bcl-xL expression [5]: down regulated | U251MG colony formation (U251MG cells [6]): completely inhibited | effect on Phospho-Stat3 in G22 cells (pStat3 [7]): strongly inhibited | cell proliferation measured by BrdU incorporation (U251MG cells [8]): significantly impaired | effect on pErk1/2MAPK levels (pErk1/2MAPK [9]): no effects | effect on pStat3 in treated tumor cells (pYStat3): strongly inhibited | body weights or obvious signs of toxicity [10]: No significant changes | effect on PTP1B levels [11]: no effects | effect on Stat1:Stat1 activity, cell-free EMSA (Stat1:Stat1): weak effects | pStat3 and Stat3 levels in residual tumor tissues (pStat3 [12]): lower | inhibition at 5 µM (G22 cells [13]): 45 to 60% | effect on Stat5:Stat5 activity, cell-free EMSA (Stat5:Stat5): weak effects | Stat3:Stat3/DNA-binding activity (complexation), cell-free EMSA (Stat3:Stat3): diminished | effect on SOCS3 levels [14]: no effects | chromatid structures and sister-chromatids segregation (mitosis) (U251MG cells [15]): caused defects
